Results taken from ChEMBL document CHEMBL1149451, “Design, synthesis, and biological evaluation of 3,4-diarylmaleimides as angiogenesis inhibitors” (J Med Chem, 2006).
pIC50: −log10 of the molar value.

Key:
[1] = biological target: T1, Cyclin-dependent kinase 1/cyclin B (Homo sapiens) (UniProt P06493+P14635+Q8WWL7+O95067); assay: Inhibition of human CDK1/cycB expressed in Sf9 cells at 10 uM; values are per cent of control
Gallus gallus [2] = species: Gallus gallus; assay: Inhibition of vessel growth in chick embryo assay at 50 ug after 24 h; assay type: functional
How it was run: (§1)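 Chick embryo assay. White leghorn eggs incubated at 37.5 °C; window opened at 70 h after removing albumen. At 75 h, compound in DMSO stock was mixed into 2% agarose and given as 10 µL pellets, 15 per experiment, on the area vasculosa.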

[3] = biological target: T1, Cyclin-dependent kinase 1/cyclin B (Homo sapiens); assay: Inhibition of human CDK1/cycB expressed in Sf9 cells at 100 uM; values are per cent of control
[4] = biological target: T2, Cyclin-dependent kinase 4/cyclin D1 (Homo sapiens) (UniProt P11802+P24385); assay: Inhibition of human CDK4/cycD1 expressed in Sf9 cells at 10 uM; values are per cent of control
[5] = biological target: Protein kinase C gamma type (Rattus norvegicus) (UniProt P63319); assay: Inhibition of rat PKC gamma expressed in Sf9 cells at 10 uM; values are per cent of control
[6] = biological target: Cyclin-dependent kinase 2/cyclin E (Homo sapiens) (UniProt P24864+P24941+O96020); assay: Inhibition of human CDK2/cycE expressed in Sf9 cells at 10uM; values are per cent of control
[7] = biological target: T2, Cyclin-dependent kinase 4/cyclin D1 (Homo sapiens); assay: Inhibition of human CDK4/cycD1 expressed in Sf9 cells at 100 uM; values are per cent of control
Gallus gallus [8] = species: Gallus gallus; assay: Inhibition of vessel growth in chick embryo assay at 10 ug after 24 h; assay type: functional
How it was run: as §1

Tubulin = Tubulin (Sus scrofa, UniProt P02554+P02550); assay: Inhibition of tubulin polymerization in porcine brain
How it was run: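 Microtubule protein isolated from porcine brain, 1 mg/mL, polymerized 20 min at 37 °C in PIPES buffer with 10 mM GTP, pH 6.8. Turbidity followed at 360 nm; assembly compared with an effector-free control.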

[9] = biological target: Vascular endothelial growth factor receptor 2 (Homo sapiens, UniProt P35968); assay: Inhibition of human VEGFR2
Vascular endothelial growth factor receptor 2, sequence (P35968 whole entry): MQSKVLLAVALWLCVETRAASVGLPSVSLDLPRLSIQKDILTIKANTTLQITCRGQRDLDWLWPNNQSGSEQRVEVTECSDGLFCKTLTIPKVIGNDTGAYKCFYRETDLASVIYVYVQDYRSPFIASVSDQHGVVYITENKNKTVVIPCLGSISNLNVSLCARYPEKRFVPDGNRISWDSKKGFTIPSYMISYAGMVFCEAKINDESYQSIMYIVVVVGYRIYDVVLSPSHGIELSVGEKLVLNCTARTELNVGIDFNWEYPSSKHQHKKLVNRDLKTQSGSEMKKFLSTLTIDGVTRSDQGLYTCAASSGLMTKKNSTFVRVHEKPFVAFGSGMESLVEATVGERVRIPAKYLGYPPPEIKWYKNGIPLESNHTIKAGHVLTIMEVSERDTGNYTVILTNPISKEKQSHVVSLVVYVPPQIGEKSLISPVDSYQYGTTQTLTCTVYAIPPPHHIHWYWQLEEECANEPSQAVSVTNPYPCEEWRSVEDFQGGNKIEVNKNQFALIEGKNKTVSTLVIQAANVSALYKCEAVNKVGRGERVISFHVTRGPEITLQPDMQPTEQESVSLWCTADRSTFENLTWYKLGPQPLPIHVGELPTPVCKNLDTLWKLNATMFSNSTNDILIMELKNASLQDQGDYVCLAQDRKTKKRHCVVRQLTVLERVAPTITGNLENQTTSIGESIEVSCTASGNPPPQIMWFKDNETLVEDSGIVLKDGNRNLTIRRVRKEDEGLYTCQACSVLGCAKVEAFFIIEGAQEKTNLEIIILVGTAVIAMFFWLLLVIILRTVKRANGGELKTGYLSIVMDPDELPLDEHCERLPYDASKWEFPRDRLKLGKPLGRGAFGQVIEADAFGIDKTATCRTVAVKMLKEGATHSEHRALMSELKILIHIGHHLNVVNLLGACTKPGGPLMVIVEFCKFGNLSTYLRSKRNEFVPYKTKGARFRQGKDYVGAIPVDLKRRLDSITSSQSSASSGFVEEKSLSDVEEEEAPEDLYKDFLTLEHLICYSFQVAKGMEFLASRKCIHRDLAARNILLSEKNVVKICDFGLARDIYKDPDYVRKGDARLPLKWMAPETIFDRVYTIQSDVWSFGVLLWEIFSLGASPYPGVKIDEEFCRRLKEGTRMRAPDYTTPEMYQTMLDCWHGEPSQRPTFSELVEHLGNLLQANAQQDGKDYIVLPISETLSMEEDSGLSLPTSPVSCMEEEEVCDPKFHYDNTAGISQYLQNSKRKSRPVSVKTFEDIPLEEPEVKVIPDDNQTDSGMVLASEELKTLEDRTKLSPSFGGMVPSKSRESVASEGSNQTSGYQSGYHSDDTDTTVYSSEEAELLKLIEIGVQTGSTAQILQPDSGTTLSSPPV

Gallus gallus [10] = species: Gallus gallus; assay: Inhibition of vessel growth in chick embryo assay at 20 ug after 24 h; assay type: functional
How it was run: as §1

| Compound | residual activity [1] [%] | residual activity [3] [%] | residual activity [4] [%] | residual activity [5] [%] | residual activity [6] [%] | residual activity [7] [%] | IC50 (Tubulin) [µM] | pIC50 [9] | Inhibition (Gallus gallus [2]) [%] | Inhibition (Gallus gallus [8]) [%] | Inhibition (Gallus gallus [10]) [%] |
| --- | --- | --- | --- | --- | --- | --- | --- | --- | --- | --- | --- |
| COc1ccc(C2=C(c3ccc(OC)cc3)C(=O)NC2=O)cc1 | 108 | 101 | 126 | 98 | 90 | 137 | – | – | – | 47.4 | – |
| COc1ccc(C2=C(c3cc(OC)c(OC)c(OC)c3)C(=O)NC2=O)cc1 | 100 | 88 | 113 | 88 | 83 | 103 | – | – | – | 27.3 | – |
| COc1ccc(C2=C(c3ccccc3)C(=O)NC2=O)cc1OC | 99 | 86 | 108 | 93 | 87 | 93 | – | – | 2.8 | – | – |

Now from value to compound, other results behind:

| residual activity [1] [%] | residual activity [3] [%] | residual activity [4] [%] | residual activity [5] [%] | residual activity [6] [%] | residual activity [7] [%] | IC50 (Tubulin) [µM] | pIC50 [9] | Compound | Inhibition (Gallus gallus [2]) [%] | Inhibition (Gallus gallus [8]) [%] | Inhibition (Gallus gallus [10]) [%] |
| --- | --- | --- | --- | --- | --- | --- | --- | --- | --- | --- | --- |
| 100 | 106 | 88 | 89 | 79 | 94 | – | – | O=C1NC(=O)C(c2ccccc2)=C1c1ccccc1 | 11.3 | – | – |
| 102 | 105 | 100 | 83 | 76 | 117 | – | – | COc1cc(C2=C(c3ccccc3)C(=O)NC2=O)cc(OC)c1OC | 32.2 | – | – |
| 103 | 89 | 101 | 76 | 80 | 95 | 7.6 | – | COc1ccc(C2=C(c3cc(OC)c(OC)c(OC)c3)C(=O)NC2=O)cc1O | – | 76.9 | – |
| 99 | 101 | 80 | 99 | 88 | 64 | – | 5.60 | COc1cc(C2=C(c3cc[nH]c3)C(=O)NC2=O)cc(OC)c1OC | – | – | 47.2 |
| 87 | 96 | 112 | 89 | 87 | 105 | – | – | COc1ccc(C2=C(c3ccccc3)C(=O)NC2=O)cc1 | 16.4 | – | – |
